Active and inactive are the calls of the source. The calls are words filed in the database; no cut-off is given here.
Columns and labels:
Mus musculus [1] = species: Mus musculus; assay: Compound was evaluated for hallucinogenic activity in mice; Inactive; type: functional, organism-based
Summary of the method: (§1)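 Male albino Swiss-Webster derived mice, 25–40 g, group housed at 22–24 °C, 12–12 h light-dark cycle. HCl salt given ip in saline (0.1 mL/10 g body weight). Mice observed in groups of three, continuously for 30 min; total hindleg scratches of the back of the ear counted, with the hindleg then returned to the floor. Saline control included.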

Mus musculus [2] = assay: Evaluated for ear-scratch response (hallucinogen like activity) in mice at a dose of 5.00 mg/Kg; type: functional; summary of the method: as §1
Mus musculus [3] = assay: Evaluated for ear-scratch response (hallucinogen like activity) in mice at a dose of 10.0 mg/Kg; type: functional; summary of the method: as §1
Mus musculus [4] = assay: Evaluated for ear-scratch response (hallucinogen like activity) in mice at a dose of 1.25 mg/Kg; type: functional; summary of the method: as §1
Mus musculus [5] = assay: Evaluated for ear-scratch response (hallucinogen like activity) in mice at a dose of 2.5 mg/Kg; type: functional; summary of the method: as §1
Mus musculus [6] = assay: Evaluated for ear-scratch response (hallucinogen like activity) in mice at a dose of 20.0 mg/Kg; type: functional; summary of the method: as §1
Mus musculus [7] = assay: Evaluated for ear-scratch response (hallucinogen like activity) in mice at a dose of 2.00 mg/Kg; type: functional; summary of the method: as §1
Mus musculus [8] = assay: Evaluated for ear-scratch response (hallucinogen like activity) in mice at a dose of 1.00 mg/Kg; type: functional; summary of the method: as §1
Mus musculus [9] = assay: Evaluated for ear-scratch response (hallucinogen like activity) in mice at a dose of 4.00 mg/Kg; type: functional; summary of the method: as §1
Mus musculus [10] = assay: Evaluated for ear-scratch response (hallucinogen like activity) in mice at a dose of 10.00 mg/Kg; type: functional; summary of the method: as §1
Mus musculus [11] = assay: Evaluated for ear-scratch response (hallucinogen like activity) in mice at a dose of 20.00 mg/Kg; type: functional; summary of the method: as §1

CC[C@@H](N)Cc1cc(OC)c(C)cc1OC
Halucinogenic activity (Mus musculus [1]): inactive

COc1cc([C@@H]2[C@@H](C)[C@H]2N)c(OC)cc1C (stereo in doubt; 4a)
No. of scratches (Mus musculus [2]): 17.3 | No. of scratches (Mus musculus [3]): 12.8 | No. of scratches (Mus musculus [4]): 11.5 | No. of scratches (Mus musculus [5]): 10.8 | No. of scratches (Mus musculus [6]): 2.5

COc1cc(C[C@@H](C)N)c(OC)cc1C
No. of scratches (Mus musculus [7]): 109.2 | No. of scratches (Mus musculus [8]): 52.4 | No. of scratches (Mus musculus [9]): 79

COc1cc(C2CC2N)c(OC)cc1C (configuration not stated)
No. of scratches (Mus musculus [2]): 39.5 | No. of scratches (Mus musculus [10]): 56.2 | No. of scratches (Mus musculus [11]): 64.2
